Data as given in ChEMBL document CHEMBL4477197, “Antitumor Activity of Spicatoside A by Modulation of Autophagy and Apoptosis in Human Colorectal Cancer Cells” (J Nat Prod, 2016).
The source made the active and inactive calls. No cut-off for these calls is given here.

Tests used:
[1] = biological target: c-Jun N-terminal kinase, JNK (Homo sapiens) (UniProt P45983+P53779+P45984); assay: Activation of JNK in human HCT116 cells after 24 hrs by Western blot analysis; format: cell-based
HCT-116 [2] = assay: Antiproliferative activity against human HCT116 cells after 24 to 72 hrs by SRB assay; format: functional, cell-based
In short: (§1)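 Cells from ATCC were grown at 37 °C in 5% CO2, in RPMI 1640 (A549, HCT116, SNU-638) or DMEM (MDA-MB-231, SK-HEP-1, MRC5) with 10% FBS. They were seeded at 6 × 10^3 cells/well for 24 h, then exposed for 72 h. Cells were TCA-fixed, stained with 0.4% SRB, and read at 515 nm against day-zero plates. IC50 came from nonlinear regression, as means ± SD.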

HCT-116 [3] = assay: Induction of autophagy in human HCT116 cells assessed as increase in LAMP1 expression at 30 uM at 24 hrs by Western blot analysis; format: functional, cell-based
HCT-116 [4] = assay: Induction of apoptosis in human HCT116 cells assessed as caspase 8 cleavage at 30 uM upto 48 hrs by Western blot analysis; format: functional, cell-based
In short: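 Time course: HCT116 cells were exposed to 30 μM compound for 6, 12, 24, 36 and 48 h. LC3-II, beclin 1, cleaved caspase-8 and cleaved PARP were measured by Western blot (SDS-PAGE, PVDF, ECL) with β-actin as internal standard.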

HCT-116 [5] = assay: Induction of autophagy in human HCT116 cells assessed as vacuole formation in cytoplasm at 20 uM by inverted phase contrast microscopy relative to control; format: functional, cell-based
In short: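 HCT116 cells were exposed to 20 μM compound or vehicle. Cytoplasmic vacuoles were inspected and photographed under an inverted phase-contrast microscope at 100×.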

[6] = biological target: Mitogen-activated protein kinase; ERK1/ERK2 (Homo sapiens) (UniProt P27361+P28482); assay: Inhibition of ERK1/2 phosphorylation in human HCT116 cells after 24 hrs by Western blot analysis; format: cell-based
HCT-116 [7] = assay: Induction of autophagy in human HCT116 cells assessed as formation of acidic vesicular organelles at 20 uM after 24 hrs in presence of bafilomycin A1 by acridine orange staining based assay; format: functional, cell-based
In short: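 Cells were seeded at 1 × 10^5/well, grown 24 h, then treated 24 h with 20 μM compound, 2.5 nM bafilomycin A1, or both. They were stained with acridine orange (2 μg/mL) for 15 min and washed in DPBS. AO-positive cells were quantified by high-content imaging and expressed as an index versus vehicle. Triplicates.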

MRC5 = assay: Antiproliferative activity against human MRC5 cells after 24 to 72 hrs by SRB assay; format: cell-based; in short: as §1
HCT-116 [8] = assay: Induction of apoptosis in human HCT116 cells assessed as PARP cleavage at 30 uM after 24 hrs in presence of autophagy inhibitor 3-MA by Western blot analysis; format: functional, cell-based
In short: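 HCT116 cells were pretreated 1 h with 2 mM 3-MA, then given 30 μM compound for a further 24 h. Whole-cell lysates were immunoblotted for LC3-II and cleaved PARP, with β-actin as loading standard and ECL detection. Blots are representative of three separate determinations.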

HCT-116 [9] = assay: Induction of apoptosis in human HCT116 cells assessed as increase in cytochrome c levels in cytosol after 48 hrs by Western blot analysis; format: functional, cell-based
HCT-116 [10] = assay: Induction of apoptosis in human HCT116 cells assessed as cell rounding after 48 hrs; format: functional, cell-based
HCT-116 [11] = assay: Induction of apoptosis in human HCT116 cells assessed as downregulation of Bcl-2 levels at 10 to 30 uM after 48 hrs by Western blot analysis; format: functional, cell-based
HCT-116 [12] = assay: Antitumor activity against human HCT116 cells xenografted in BALB/c-nu mouse assessed as inhibition of tumor volume at 2.5 mg/kg, ip administered three times per week for 28 days measured every 3 to 4 days of dosing relative to control; format: functional; conditions: HCT-116, ip
In short: (§2)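 HCT116 cells (2 × 106 in 200 μL medium) injected subcutaneously into the right flank of nude mice; at ~200 mm3, mice randomized into groups of five. Compound at 2.5 or 5 mg/kg, dissolved in normal saline with 0.5% Tween 80, given ip three times weekly for 28 days; vehicle controls got equal volume. Tumor volume measured by caliper every 3–4 days.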

[13] = biological target: MAP kinase p38 (Homo sapiens) (UniProt O15264+Q15759+Q16539+P53778); assay: Induction of p38 phosphorylation in human HCT116 cells after 24 hrs by Western blot analysis; format: cell-based
HCT-116 [14] = assay: Induction of autophagy in human HCT116 cells assessed as downregulation of p62 expression at 10 to 30 uM after 24 hrs by Western blot analysis; format: functional, cell-based
In short: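 HCT116 cells were cultured 24 h with the indicated concentrations. Lysates were made in SDS buffer with NaF and orthovanadate and quantified by BCA; 10–30 μg protein was separated by 6–15% SDS-PAGE and transferred to PVDF. After 5% BSA blocking, blots were probed for LC3-II, beclin 1, p62, LAMP1 and cathepsin D, with ECL detection.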

HCT-116 [15] = assay: Antitumor activity against human HCT116 cells xenografted in BALB/c-nu mouse assessed as inhibition of tumor volume at 5 mg/kg, ip administered three times per week for 28 days measured every 3 to 4 days of dosing relative to control; format: functional; conditions: HCT-116, ip; in short: as §2
HCT-116 [16] = assay: Induction of apoptosis in human HCT116 cells assessed as activation of caspase 8 at 10 to 30 uM after 48 hrs by Western blot analysis; format: functional, cell-based
In short: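 HCT116 cells were treated with the indicated concentrations for 48 h. Lysates were prepared in SDS sample buffer and 10–30 μg protein was separated by SDS-PAGE, blotted to PVDF and blocked in 5% BSA. Cleaved caspase-8, -9, -3 and PARP were detected by ECL.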

[17] = Inhibition of PI3K/Akt/mTOR in human HCT116 cells assessed as upregulation of PTEN at 10 to 30 uM after 24 hrs by Western blot analysis; format: cell-based
In short: (§3)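 HCT116 cells (RPMI 1640, 10% FBS, 37 °C, 5% CO2) exposed to the compound for 24 h, then lysed in 2× SDS sample buffer with NaF and orthovanadate and boiled. BCA-normalised protein (10−30 μg) run on 6−15% SDS-PAGE and blotted to PVDF. Blocked in 5% BSA/PBS-Tween, probed for PI3K, PTEN, Akt and mTOR, and detected by ECL. Blots are representative of three determinations.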

[18] = Inhibition of PI3K/Akt/mTOR in human HCT116 cells assessed as downregulation of PI3K p85 at 10 to 30 uM after 24 hrs by Western blot analysis; format: cell-based; in short: as §3
SNU-638 = assay: Antiproliferative activity against human SNU638 cells after 24 to 72 hrs by SRB assay; format: functional, cell-based; in short: as §1
A549 = assay: Antiproliferative activity against human A549 cells after 24 to 72 hrs by SRB assay; format: functional, cell-based; in short: as §1
MDA-MB-231 = assay: Antiproliferative activity against human MDA-MB-231 cells after 24 to 72 hrs by SRB assay; format: functional, cell-based; in short: as §1

Chain of Mitogen-activated protein kinase; ERK1/ERK2 (Homo sapiens) (P27361 whole entry, looked up): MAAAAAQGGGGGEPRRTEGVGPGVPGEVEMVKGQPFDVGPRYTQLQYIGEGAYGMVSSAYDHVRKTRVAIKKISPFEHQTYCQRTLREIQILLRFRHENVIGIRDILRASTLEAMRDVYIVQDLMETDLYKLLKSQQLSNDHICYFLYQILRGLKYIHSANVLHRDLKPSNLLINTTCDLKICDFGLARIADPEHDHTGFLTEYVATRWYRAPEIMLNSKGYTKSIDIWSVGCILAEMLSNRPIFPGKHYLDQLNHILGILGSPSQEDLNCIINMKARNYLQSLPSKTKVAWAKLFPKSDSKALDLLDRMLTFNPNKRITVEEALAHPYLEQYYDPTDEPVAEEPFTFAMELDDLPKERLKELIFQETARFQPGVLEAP
Chain of Mitogen-activated protein kinase; ERK1/ERK2 (Homo sapiens) (P28482 whole entry, looked up): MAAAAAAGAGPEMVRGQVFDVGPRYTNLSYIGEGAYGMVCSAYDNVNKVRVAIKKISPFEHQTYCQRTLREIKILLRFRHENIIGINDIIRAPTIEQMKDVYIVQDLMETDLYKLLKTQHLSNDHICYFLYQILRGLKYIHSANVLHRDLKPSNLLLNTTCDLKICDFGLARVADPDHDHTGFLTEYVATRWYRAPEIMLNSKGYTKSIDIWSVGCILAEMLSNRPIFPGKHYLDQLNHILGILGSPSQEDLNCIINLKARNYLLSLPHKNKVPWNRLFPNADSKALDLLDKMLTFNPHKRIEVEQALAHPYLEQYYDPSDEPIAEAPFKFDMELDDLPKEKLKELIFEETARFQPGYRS

SMILES: C[C@H]1CC[C@@]2(OC1)O[C@H]1C[C@H]3[C@@H]4CC=C5C[C@@H](O)C[C@@H](O[C@@H]6O[C@H](C)[C@H](O)[C@H](O[C@@H]7OC[C@@H](O)[C@H](O)[C@H]7O)[C@H]6O[C@@H]6O[C@H](CO)[C@@H](O)[C@H](O)[C@H]6O)[C@]5(C)[C@H]4CC[C@]3(C)[C@H]1[C@@H]2C
- Activity [1]: inactive
- IC50 (HCT-116 [2]): 13.8 µM
- Activity (HCT-116 [3]): Active
- Activity (HCT-116 [4]): Active
- Activity (HCT-116 [5]): Active
- inhibition [6]: Dose-dependent effect
- Activity (HCT-116 [7]): inactive
- IC50 (MRC5): 82 µM
- Activity (HCT-116 [8]): Active
- Activity (HCT-116 [9]): Dose-dependent effect
- Activity (HCT-116 [10]): Active
- Activity (HCT-116 [11]): Active
- inhibition in vivo at 2.5 mg/kg (HCT-116 [12]): 38.8%
- Activity [13]: Dose-dependent effect
- Activity (HCT-116 [14]): Active
- inhibition in vivo at 5 mg/kg (HCT-116 [15]): 57.5%
- Activity (HCT-116 [16]): Active
- inhibition [17]: Active
- inhibition [18]: Active
- IC50 (SNU-638): 14.8 µM
- IC50 (A549): 26 µM
- IC50 (MDA-MB-231): 29.6 µM
